Experimental data reported in ChEMBL document CHEMBL1127325, “Potent gastrin-releasing peptide (GRP) antagonists derived from GRP (19-27) with a C-terminal DPro psi [CH2NH]Phe-NH2 and N-terminal aromatic residues” (J Med Chem, 1994).
pIC50: −log10 of the molar value. The source made the active and inactive calls. No cut-off for these calls is given here. Where a SMILES comes first, the peptide text is derived from it. [ ]: non-standard residue; d: D form. The star is where a group is joined. ProΨ(CH2NH)PheNH2 = NC(=O)[C@H](Cc1ccccc1)NC[C@@H]1CCCN1*; dProψ(CH2NH)PheNH2 = NC(=O)[C@H](Cc1ccccc1)NC[C@H]1CCCN1*; Propanoyl(3-(4-MeO-Ph)) = COc1ccc(CCC(=O)*)cc1; Desaminotyrosyl = O=C(CCc1ccc(O)cc1)*; Hydrocinnamoyl = O=C(CCc1ccccc1)*; X8 = COc1cc(CCC(=O)*)cc(OC)c1OC; X5 = C[C@@H](C(=O)*)c1ccccc1; X6 = C[C@H](C(=O)*)c1ccccc1; X7 = CC(C)(CC(=O)*)c1ccccc1; X1 = CC(C)(C(=O)*)c1ccccc1; Sar = CNCC(=O)O

How the values were obtained:
[1] = molecular target: T1, Gastrin-releasing peptide receptor (Mus musculus, UniProt P21729); assay: Ability of peptide to inhibit binding of 10 pM [125I]gastrin releasing peptide to S-3T3 cell membrane.; assay type: cell-based
T1 sequence (P21729 whole entry): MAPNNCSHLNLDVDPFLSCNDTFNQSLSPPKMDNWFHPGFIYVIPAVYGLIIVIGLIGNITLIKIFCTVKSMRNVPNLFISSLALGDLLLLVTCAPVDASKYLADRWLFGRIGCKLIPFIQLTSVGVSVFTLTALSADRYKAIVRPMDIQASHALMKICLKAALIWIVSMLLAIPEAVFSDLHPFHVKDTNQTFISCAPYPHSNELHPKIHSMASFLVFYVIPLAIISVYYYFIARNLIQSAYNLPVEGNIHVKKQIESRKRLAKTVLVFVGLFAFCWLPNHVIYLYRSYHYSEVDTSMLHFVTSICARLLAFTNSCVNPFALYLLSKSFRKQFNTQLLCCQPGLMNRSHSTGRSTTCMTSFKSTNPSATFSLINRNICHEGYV
How it was run: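 Swiss 3T3 membranes (10 µg protein) incubated in triplicate with 10 pM [125I]GRP(1-27) in HEPES-KOH pH 6.8 (20 mM) with EGTA, MgCl2, BSA and protease inhibitors, 60 min at 37 °C with shaking. Terminated by filtration through PEI-pretreated GF/B filters, gamma counted. Nonspecific binding taken with 10 nM unlabeled GRP(1-27). IC50 for half-maximal inhibition of specific binding by Hill plot analysis.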

[2] = molecular target: T1, Gastrin-releasing peptide receptor; assay: The ability of the peptide to inhibit the binding of 50 pM [125I]gastrin releasing peptide to intact S-3T3 cells; assay type: cell-based
How it was run: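 Serially diluted peptides overlaid in triplicate on quiescent Swiss 3T3 monolayers (about 10^5 cells) with 50 pM [125I]GRP in maintenance medium, 30 min at 37 °C. Monolayers washed three times with chilled medium, solubilized, radioactivity counted. IC50 values reported.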

[3] = molecular target: Gastrin-releasing peptide receptor (Mus musculus) (UniProt P21729); assay: Inhibition of 6 nM bombesin induced [3H]thymidine incorporation measured in swiss 3T3 cells using a mitogenicity assay; assay type: functional, cell-based
Gastrin-releasing peptide receptor (Mus musculus), sequence (P21729 whole entry): as above
How it was run: (§1)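 Density-arrested quiescent Swiss 3T3 monolayers treated in triplicate with test peptide (generally log dilutions) plus 6 nM bombesin for 18 h, then pulsed 2 h with 0.5 µCi [3H]thymidine per well. Cells washed with cold PBS, fixed in methanol/acetic acid, solubilized, scintillation counted. IC50 ± SEM over replicate trials; na means no activity at 10^-4 M.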

[4] = The ability of the peptide to inhibit the binding of 10 pM [125I]gastrin releasing peptide to S-3T3 cell membrane was measured; details: Mus musculus
NIH3T3 [5] = assay: The ability of the peptide to inhibit the binding of 50 pM [125I]gastrin releasing peptide to intact S-3T3 cells was measured; assay type: cell-based; details: Mus musculus
How it was run: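 Quiescent, density-arrested Swiss 3T3 monolayers (about 10^5 cells) in maintenance medium. Serially diluted peptides were added in triplicate with [125I]GRP and incubated 37 °C, 30 min. Monolayers were washed three times with chilled medium, solubilized with detergent and counted. IC50 reported ± SEM.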

NIH3T3 [6] = assay: Ability of the peptide to inhibit 6 nM bombesin induced [3H]thymidine incorporation was measured in swiss 3T3 cells using mitogenicity assay; na=Not active; assay type: functional, cell-based; details: Mus musculus; how it was run: as §1

CC(C)[C@H](NC(=O)[C@H](C)NC(=O)[C@H](Cc1c[nH]c2ccccc12)NC(=O)[C@H](Cc1cnc[nH]1)NC(=O)C[C@H](C)c1ccccc1)C(=O)N[C@H](C)C(=O)N[C@@H](Cc1cnc[nH]1)C(=O)N1CCC[C@@H]1CN[C@@H](Cc1ccccc1)C(N)=O
pIC50 [1]: 9.68
pIC50 [2]: 8.00

CC(C)[C@H](NC(=O)[C@H](C)NC(=O)[C@H](Cc1c[nH]c2ccccc12)NC(=O)[C@H](Cc1cnc[nH]1)NC(=O)CCc1cccc(C(F)(F)F)c1)C(=O)N[C@H](C)C(=O)N[C@@H](Cc1cnc[nH]1)C(=O)N1CCC[C@@H]1CN[C@@H](Cc1ccccc1)C(N)=O
pIC50 [1]: 9.80
pIC50 [2]: 8.00

CC(C)[C@H](NC(=O)[C@H](C)NC(=O)[C@H](Cc1c[nH]c2ccccc12)NC(=O)[C@H](Cc1cnc[nH]1)NC(=O)CCc1ccccc1)C(=O)N[C@H](C)C(=O)N[C@@H](Cc1cnc[nH]1)C(=O)N1CCC[C@@H]1CN[C@H](Cc1ccc2ccccc2c1)C(N)=O
pIC50 [1]: 8.70
pIC50 [2]: 8.30

CC(C)[C@H](NC(=O)[C@H](C)NC(=O)[C@H](Cc1c[nH]c2ccccc12)NC(=O)[C@H](Cc1cnc[nH]1)NC(=O)C1CCc2ccccc2C1)C(=O)N[C@H](C)C(=O)N[C@@H](Cc1cnc[nH]1)C(=O)N1CCC[C@@H]1CN[C@@H](Cc1ccccc1)C(N)=O (stereo partly drawn)
pIC50 [1]: 10.10
pIC50 [2]: 9.52

CC(C)[C@H](NC(=O)[C@H](C)NC(=O)[C@H](Cc1c[nH]c2ccccc12)NC(=O)[C@H](Cc1c[nH]cn1)NC(=O)C1C[C@@H]1c1ccccc1)C(=O)N[C@H](C)C(=O)N[C@@H](Cc1c[nH]cn1)C(=O)N1CCC[C@@H]1CN[C@@H](Cc1ccccc1)C(N)=O (stereo partly drawn)
pIC50 [1]: 10.31
pIC50 [2]: 10.52
Activity [3]: 0.2 nM

CC(C)[C@H](NC(=O)[C@H](C)NC(=O)[C@H](Cc1c[nH]c2ccccc12)NC(=O)[C@H](Cc1cnc[nH]1)NC(=O)c1cccc2ccccc12)C(=O)N[C@H](C)C(=O)N[C@@H](Cc1cnc[nH]1)C(=O)N1CCC[C@@H]1CN[C@@H](Cc1ccccc1)C(N)=O
pIC50 [1]: 10.30
pIC50 [2]: 12.00

CC(C)[C@H](NC(=O)[C@H](C)NC(=O)[C@H](Cc1c[nH]c2ccccc12)NC(=O)[C@H](Cc1c[nH]cn1)NC(=O)Cc1ccccc1N)C(=O)N[C@H](C)C(=O)N[C@@H](Cc1c[nH]cn1)C(=O)N1CCC[C@@H]1CN[C@@H](Cc1ccccc1)C(N)=O
pIC50 [1]: 8.70
pIC50 [2]: 10.00
Activity [3]: 13 nM

CC(C)[C@H](NC(=O)[C@H](C)NC(=O)[C@H](Cc1c[nH]c2ccccc12)NC(=O)[C@H](Cc1cnc[nH]1)NC(=O)CCc1ccc(O)cc1)C(=O)N[C@H](C)C(=O)N[C@@H](Cc1cnc[nH]1)C(=O)N1CCC[C@@H]1CN[C@@H](Cc1ccccc1)C(N)=O (Desaminotyrosyl-HWAV[dA]H-{dProψ(CH2NH)PheNH2})
pIC50 [1]: 9.64
pIC50 [2]: 10.30

CC(C)[C@H](NC(=O)[C@H](C)NC(=O)[C@H](Cc1c[nH]c2ccccc12)NC(=O)[C@H](Cc1cnc[nH]1)NC(=O)CCc1ccccc1)C(=O)N(C)CC(=O)N[C@@H](Cc1cnc[nH]1)C(=O)N1CCC[C@H]1CN[C@@H](Cc1ccccc1)C(N)=O (Hydrocinnamoyl-HWAV[Sar]H-{ProΨ(CH2NH)PheNH2})
pIC50 [1]: 7.68
pIC50 [2]: 10.00

CC(C)[C@H](NC(=O)[C@H](C)NC(=O)[C@H](Cc1c[nH]c2ccccc12)NC(=O)[C@H](Cc1c[nH]cn1)NC(=O)C(C)(C)c1ccccc1)C(=O)N[C@H](C)C(=O)N[C@@H](Cc1c[nH]cn1)C(=O)N1CCC[C@@H]1CN[C@@H](Cc1ccccc1)C(N)=O (X1-HWAV[dA]H-{dProψ(CH2NH)PheNH2})
pIC50 [1]: 9.74
pIC50 [2]: 11.52
Activity [3]: 0.34 nM

CC(C)[C@H](NC(=O)[C@H](C)NC(=O)[C@H](Cc1c[nH]c2ccccc12)NC(=O)[C@H](Cc1c[nH]cn1)NC(=O)[C@H](C)c1ccccc1)C(=O)N[C@H](C)C(=O)N[C@@H](Cc1c[nH]cn1)C(=O)N1CCC[C@@H]1CN[C@@H](Cc1ccccc1)C(N)=O (X5-HWAV[dA]H-{dProψ(CH2NH)PheNH2})
pIC50 [1]: 9.02
pIC50 [2]: 7.52
Activity [3]: 0.9 nM

CC(C)[C@H](NC(=O)[C@H](C)NC(=O)[C@H](Cc1c[nH]c2ccccc12)NC(=O)[C@H](Cc1c[nH]cn1)NC(=O)[C@@H](C)c1ccccc1)C(=O)N[C@H](C)C(=O)N[C@@H](Cc1c[nH]cn1)C(=O)N1CCC[C@@H]1CN[C@@H](Cc1ccccc1)C(N)=O (X6-HWAV[dA]H-{dProψ(CH2NH)PheNH2})
pIC50 [1]: 8.89
pIC50 [2]: 9.00
Activity [3]: 7e-08

CC(C)[C@H](NC(=O)[C@H](C)NC(=O)[C@H](Cc1c[nH]c2ccccc12)NC(=O)[C@H](Cc1c[nH]cn1)NC(=O)CC(C)(C)c1ccccc1)C(=O)N[C@H](C)C(=O)N[C@@H](Cc1c[nH]cn1)C(=O)N1CCC[C@@H]1CN[C@@H](Cc1ccccc1)C(N)=O (X7-HWAV[dA]H-{dProψ(CH2NH)PheNH2})
pIC50 [1]: 8.92
pIC50 [2]: 8.00
Activity [3]: 18 nM

COc1cc(CCC(=O)N[C@@H](Cc2c[nH]cn2)C(=O)N[C@@H](Cc2c[nH]c3ccccc23)C(=O)N[C@@H](C)C(=O)N[C@H](C(=O)N[C@H](C)C(=O)N[C@@H](Cc2c[nH]cn2)C(=O)N2CCC[C@@H]2CN[C@@H](Cc2ccccc2)C(N)=O)C(C)C)cc(OC)c1OC (X8-HWAV[dA]H-{dProψ(CH2NH)PheNH2})
pIC50 [4]: 9.34
pIC50 (NIH3T3 [5]): 12.00
Activity [3]: 0.3 nM

CC(NC(=O)[C@H](Cc1c[nH]c2ccccc12)NC(=O)[C@H](Cc1c[nH]cn1)NC(=O)CCc1ccccc1)C(=O)N[C@H](C(=O)NC(C)C(=O)N[C@@H](Cc1c[nH]cn1)C(=O)N1CCC[C@H]1C(O)CC(=O)N[C@@H](Cc1ccccc1)C(N)=O)C(C)C (stereo in doubt)
pIC50 [1]: 7.51
pIC50 [2]: 7.30
Activity [3]: 26 nM

CC(NC(=O)[C@H](Cc1c[nH]c2ccccc12)NC(=O)[C@H](Cc1c[nH]cn1)NC(=O)CCc1ccccc1)C(=O)N[C@H](C(=O)NC(C)C(=O)N[C@@H](Cc1c[nH]cn1)C(=O)N1CCC[C@H]1CN[C@@H](Cc1ccccc1)C(N)=O)C(C)C (stereo in doubt)
pIC50 [1]: 9.66
pIC50 [2]: 12.00
Activity [3]: 1 nM

CC(NC(=O)[C@H](Cc1c[nH]c2ccccc12)NC(=O)[C@H](Cc1cccs1)NC(=O)CCc1ccccc1)C(=O)N[C@H](C(=O)NC(C)C(=O)N[C@@H](Cc1c[nH]cn1)C(=O)N1CCC[C@H]1CN[C@@H](Cc1ccccc1)C(N)=O)C(C)C (stereo in doubt)
pIC50 [1]: 7.25
pIC50 [2]: 8.00
Activity [3]: 50 nM

CC(NC(=O)[C@H](Cc1c[nH]c2ccccc12)NC(=O)[C@H](Cc1c[nH]cn1)NC(=O)CCc1ccccc1)C(=O)N[C@H](C(=O)NC(C)C(=O)N[C@@H](Cc1c[nH]cn1)C(=O)N1CCC[C@@H]1C(O)CC(=O)N[C@@H](Cc1ccccc1)C(N)=O)C(C)C (stereo in doubt)
pIC50 [1]: 6.85
Activity (NIH3T3 [6]): inactive
pIC50 [2]: 7.22

CC(C)CC(NC(=O)[C@H](Cc1c[nH]cn1)NC(=O)C(C)NC(=O)[C@@H](NC(=O)C(C)NC(=O)[C@H](Cc1c[nH]c2ccccc12)NC(=O)[C@H](Cc1c[nH]cn1)NC(=O)CCc1ccccc1)C(C)C)C(O)CC(=O)N[C@@H](Cc1ccccc1)C(N)=O (stereo in doubt)
pIC50 [1]: 7.14
pIC50 [2]: 10.00
Activity [3]: 6 nM

COc1ccc(CCC(=O)N[C@@H](Cc2c[nH]cn2)C(=O)N[C@@H](Cc2c[nH]c3ccccc23)C(=O)N[C@@H](C)C(=O)N[C@H](C(=O)N[C@H](C)C(=O)N[C@@H](Cc2c[nH]cn2)C(=O)N2CCC[C@@H]2CN[C@@H](Cc2ccccc2)C(N)=O)C(C)C)cc1 ({Propanoyl(3-(4-MeO-Ph))}-HWAV[dA]H-{dProψ(CH2NH)PheNH2})
pIC50 [4]: 9.33
pIC50 (NIH3T3 [5]): 8.00
Activity [3]: 0.3 nM
